Results: paper PMC3338355 (Biochemistry, 2011)
Non-standard residues stand in square brackets, D forms with d. No end group written: not given here. pS = N[C@@H](COP(=O)(O)O)C(=O)O

Tests used:
Dullard 46–244 [1] = target: T1, Dullard 46–244 (Homo sapiens, UniProt O95476); assay: Biomol Green phosphate reagent; type: biochemical; conditions: values in parentheses, 25 °C
T1 sequence (O95476 46-244): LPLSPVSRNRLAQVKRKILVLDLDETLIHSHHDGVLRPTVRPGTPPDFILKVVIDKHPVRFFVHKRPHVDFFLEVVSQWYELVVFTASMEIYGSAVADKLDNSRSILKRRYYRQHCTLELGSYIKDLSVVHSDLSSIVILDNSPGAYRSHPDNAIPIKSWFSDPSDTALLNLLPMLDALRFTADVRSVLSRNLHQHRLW
In short: (§1)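 Dullard residues 46–244 expressed in E. coli and purified to >95% by SDS/PAGE. Substrates were Pro/Thr/Ser-containing phosphoserine nonapeptides representing lipin1 phosphorylation sites. Dephosphorylation was followed as phosphate release under steady-state conditions to derive kcat/Km. The MESG-coupled assay and the molybdate green assay were used as independent read-outs.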

Dullard 46–244 [2] = target: T1, Dullard 46–244; assay: MESG-coupled phosphatase assay; type: biochemical; conditions: MESG-coupled phosphatase assay (EnzChek E-6646), 25°C
In short: as §1

dullard = conditions: dullard-catalyzed hydrolysis of generic substrate; cited from earlier work

**Q.** For SGSRP[pS]TP [S248], which Km (Dullard 46–244 [1]) is on record?
**A.** Its Km is 700 µM.

**Q.** What about the kcat (Dullard 46–244 [1]) of the same molecule?
**A.** The kcat was 0.01 ± 0.002 s⁻¹.

**Q.** What about the kcat/Km (Dullard 46–244 [1]) of the same molecule?
**A.** The kcat/Km was 14 M⁻¹ s⁻¹.

**Q.** What about the kcat/Km (Dullard 46–244 [2]) of the same molecule?
**A.** The kcat/Km was 750 M⁻¹ s⁻¹.

**Q.** What does the source list for PIL[pS]EGASR [S110]?
**A.** Km (Dullard 46–244 [1]): 700 µM; kcat (Dullard 46–244 [1]): 0.28 ± 0.02 s⁻¹; kcat/Km (Dullard 46–244 [1]): 400 M⁻¹ s⁻¹; kcat/Km (Dullard 46–244 [2]): 650 M⁻¹ s⁻¹

**Q.** For O=[N+]([O-])c1ccc(OP(=O)(O)O)cc1 [pNPP, p-nitrophenyl phosphate], which Km (dullard) is on record?
**A.** Its Km is 18000 µM.

**Q.** And the kcat (dullard)?
**A.** Its kcat is 1 s⁻¹.

**Q.** What about the kcat/Km (dullard) of the same molecule?
**A.** The kcat/Km was 56 M⁻¹ s⁻¹.

**Q.** For DNMNT[pS]EDE [S176], which kcat (Dullard 46–244 [1]) is on record?
**A.** The kcat was over 0.5 s⁻¹.
